Laboratory results from publication PMC3449281 (Chemistry & biology, 2012).
Entries after “also recorded” stand apart in the source; their conditions may differ.

Legend:
[1] = test system: miR-21 FLuc assay; assay: miR-21 FLuc cell-based reporter gene assay; conditions: 48-hour incubation with compound
How it was run: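 The cell-based reporter expresses wild-type FLuc and was optimized to detect increases in FLuc signal. Cells were exposed to test compound for 48 h. Unlike the read-through assay, there was no wash step before the detection reagent was added. Concentration–response curves were recorded.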

[2] = molecular target: purified firefly luciferase (FLuc) (Photinus pyralis, UniProt P08659); assay: Mode of inhibition; type: biochemical; conditions: IC50 shift with 1 mM D-LH2, 1 mM ATP or high CoASH
How it was run: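 Purified P. pyralis FLuc was run in the standard luciferase assay (10 μM ATP and D-LH2, the KM levels). Test compounds were given as 12-point titrations, 57.5 μM to 0.3 nM final. One substrate was kept at KM and the other saturating (1 mM ATP or 1 mM D-luciferin), or 500 μM CoASH was added. Fold shift = IC50 at high substrate / IC50 at KM. There were three separate tests, each in duplicate.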

[3] = molecular target: T1, purified RLuc (Renilla reniformis, UniProt P27652); conditions: highest concentration tested = 57.5 μM
T1 sequence (P27652 1-311): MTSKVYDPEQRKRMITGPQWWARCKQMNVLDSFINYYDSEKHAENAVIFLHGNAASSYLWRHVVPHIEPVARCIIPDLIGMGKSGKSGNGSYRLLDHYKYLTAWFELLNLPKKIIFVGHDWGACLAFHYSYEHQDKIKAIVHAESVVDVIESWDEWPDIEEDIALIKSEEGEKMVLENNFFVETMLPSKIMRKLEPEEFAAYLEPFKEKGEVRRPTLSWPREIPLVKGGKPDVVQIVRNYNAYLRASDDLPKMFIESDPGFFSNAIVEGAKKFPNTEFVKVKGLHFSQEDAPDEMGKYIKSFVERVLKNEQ

Sequence of purified firefly luciferase (FLuc) (P08659 whole entry): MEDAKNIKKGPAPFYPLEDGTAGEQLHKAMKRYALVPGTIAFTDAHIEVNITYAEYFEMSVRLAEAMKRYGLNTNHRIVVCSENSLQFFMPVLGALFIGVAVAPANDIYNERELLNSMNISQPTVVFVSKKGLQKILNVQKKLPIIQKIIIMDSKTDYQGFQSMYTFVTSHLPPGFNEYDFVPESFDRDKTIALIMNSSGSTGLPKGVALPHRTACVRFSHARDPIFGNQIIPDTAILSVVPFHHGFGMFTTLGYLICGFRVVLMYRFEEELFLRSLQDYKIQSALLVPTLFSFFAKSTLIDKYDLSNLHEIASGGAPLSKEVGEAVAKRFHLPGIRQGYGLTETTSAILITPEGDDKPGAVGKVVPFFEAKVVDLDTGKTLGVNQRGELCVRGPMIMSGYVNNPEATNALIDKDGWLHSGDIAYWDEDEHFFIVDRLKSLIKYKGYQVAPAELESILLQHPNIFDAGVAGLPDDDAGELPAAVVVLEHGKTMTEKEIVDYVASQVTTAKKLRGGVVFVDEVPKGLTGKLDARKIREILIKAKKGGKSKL

| SMILES | Mode of inhibition (substrate competition) [2] | Activity in RLuc assay [3] | other results |
| --- | --- | --- | --- |
| CC(C)(C)C(=O)Nc1ccc(-c2nc3ccccc3s2)cc1 [CID: 16015828] |  |  | Effect on FLuc signal in cell-based miR-21 assay [1]: strong activation |
| Cn1c(NN=Cc2cc3ccccc3nc2Cl)nc2ccccc21 [CID:4216593] | competitive with both D-LH2 and ATP; also recorded: significantly reduced by either ATP or D-LH2 |  |  |
| O=C(Nc1ccccc1C(=O)O)c1cc(S(=O)(=O)Nc2cccc(F)c2)ccc1Cl [compound 1105141] |  | RLuc-active |  |
| O=C(Nc1ccccc1C(=O)O)c1cccc(S(=O)(=O)Nc2ccc(Br)cc2)c1 [compound 1087370] |  | RLuc-active |  |
| COc1ccc(-c2nc3ccccc3s2)cc1O [CID: 976322] | ATP was found to enhance inhibitor binding |  |  |
| CC(=NNC(=O)c1ccccc1NC(=O)c1ccc(Cl)cc1)c1ccncc1 [CID: 16193026] | only ATP |  |  |
